In ChEMBL document CHEMBL3856229, “Hybrid Antibiotic Overcomes Resistance in P. aeruginosa by Enhancing Outer Membrane Penetration and Reducing Efflux” (J Med Chem, 2016):
Converted amounts (≈) assume the structure as drawn.

What was measured:
Pseudomonas aeruginosa [1] = assay: Antibacterial activity against multidrug-resistant/tobramycin-susceptible Pseudomonas aeruginosa isolate 86052; assay type: functional
Staphylococcus aureus [2] = assay: Antibacterial activity against Staphylococcus aureus ATCC 29213 after 24 hrs by microtitre broth dilution method; assay type: functional; details: ATCC 29213, 24 h
Staphylococcus aureus [3] = assay: Antibacterial activity against methicillin-resistant Staphylococcus aureus ATCC 33592 after 24 hrs by microtitre broth dilution method; assay type: functional; details: ATCC 33592, 24 h
[4] = test system: Staphylococcus epidermidis; assay: Antibacterial activity against methicillin-susceptible Staphylococcus epidermidis isolate CANWARD-2008 81388 after 24 hrs by microtitre broth dilution method; assay type: functional; details: isolate CANWARD-2008 81388, 24 h
[5] = test system: Staphylococcus epidermidis; assay: Antibacterial activity against methicillin-resistant Staphylococcus epidermidis isolate CAN-ICU 61589 after 24 hrs by microtitre broth dilution method; assay type: functional; details: isolate CAN-ICU 61589, 24 h
Enterococcus faecalis = assay: Antibacterial activity against Enterococcus faecalis ATCC 29212 after 24 hrs by microtitre broth dilution method; assay type: functional; details: ATCC 29212, 24 h
Enterococcus faecium = assay: Antibacterial activity against Enterococcus faecium ATCC 27270 after 24 hrs by microtitre broth dilution method; assay type: functional; details: ATCC 27270, 24 h
Streptococcus pneumoniae = assay: Antibacterial activity against Streptococcus pneumoniae ATCC 49619 after 24 hrs by microtitre broth dilution method; assay type: functional; details: ATCC 49619, 24 h
Escherichia coli [6] = assay: Antibacterial activity against gentamicin-resistant Escherichia coli isolate CAN-ICU 61714 after 24 hrs by microtitre broth dilution method; assay type: functional; details: isolate CAN-ICU 61714, 24 h
Escherichia coli [7] = assay: Antibacterial activity against amikacin-resistant Escherichia coli isolate CAN-ICU 63074 after 24 hrs by microtitre broth dilution method; assay type: functional; details: isolate CAN-ICU 63074, 24 h
Escherichia coli [8] = assay: Antibacterial activity against gentamicin/tobramycin/ciprofloxacin-resistant Escherichia coli isolate CANWARD-2011 97615 harboring AAC3-2A after 24 hrs by microtitre broth dilution method; assay type: functional; details: isolate CANWARD-2011 97615, 24 h
Pseudomonas aeruginosa [9] = assay: Antibacterial activity against Pseudomonas aeruginosa ATCC 27853 after 24 hrs by microtitre broth dilution method; assay type: functional; details: ATCC 27853, 24 h
Pseudomonas aeruginosa [10] = assay: Antibacterial activity against gentamicin-resistant Pseudomonas aeruginosa isolate CAN-ICU 62308 after 24 hrs by microtitre broth dilution method; assay type: functional; details: isolate CAN-ICU 62308, 24 h
Pseudomonas aeruginosa [11] = assay: Antibacterial activity against gentamicin/tobramycin-resistant Pseudomonas aeruginosa isolate CANWARD-2011 96846 after 24 hrs by microtitre broth dilution method; assay type: functional; details: isolate CANWARD-2011 96846, 24 h
[12] = test system: Stenotrophomonas maltophilia; assay: Antibacterial activity against Stenotrophomonas maltophilia isolate CAN-ICU 62584 after 24 hrs by microtitre broth dilution method; assay type: functional; details: isolate CAN-ICU 62584, 24 h
Acinetobacter baumannii = assay: Antibacterial activity against Acinetobacter baumannii isolate CAN-ICU 63169 after 24 hrs by microtitre broth dilution method; assay type: functional; details: isolate CAN-ICU 63169, 24 h
Klebsiella pneumoniae = assay: Antibacterial activity against Klebsiella pneumoniae ATCC 13883 after 24 hrs by microtitre broth dilution method; assay type: functional; details: ATCC 13883, 24 h
Pseudomonas aeruginosa [13] = assay: Antibacterial activity against multidrug/extremely drug-resistant/colistin-susceptible Pseudomonas aeruginosa isolate 100036; assay type: functional
Pseudomonas aeruginosa [14] = assay: Antibacterial activity against multidrug/extremely drug-resistant/colistin-susceptible Pseudomonas aeruginosa isolate 101885; assay type: functional
Pseudomonas aeruginosa [15] = assay: Antibacterial activity against multidrug/extremely drug-resistant/colistin-susceptible Pseudomonas aeruginosa isolate 259-96918; assay type: functional
Pseudomonas aeruginosa [16] = assay: Antibacterial activity against multidrug/extremely drug-resistant/colistin-susceptible Pseudomonas aeruginosa isolate 260-97103; assay type: functional
Pseudomonas aeruginosa [17] = assay: Antibacterial activity against multidrug/extremely drug-resistant/colistin-susceptible Pseudomonas aeruginosa isolate 262-101856; assay type: functional
Pseudomonas aeruginosa [18] = assay: Antibacterial activity against multidrug/extremely drug-resistant/colistin-susceptible Pseudomonas aeruginosa isolate 264-104354; assay type: functional
Pseudomonas aeruginosa [19] = assay: Antibacterial activity against pandrug-resistant Pseudomonas aeruginosa isolate 91433; assay type: functional
Pseudomonas aeruginosa [20] = assay: Antibacterial activity against pandrug-resistant Pseudomonas aeruginosa isolate 101243; assay type: functional
Pseudomonas aeruginosa [21] = assay: Antibacterial activity against Pseudomonas aeruginosa PAO1; assay type: functional
Pseudomonas aeruginosa [22] = assay: Antibacterial activity against multidrug-resistant/tobramycin-susceptible Pseudomonas aeruginosa isolate 86053; assay type: functional
Pseudomonas aeruginosa [23] = assay: Antibacterial activity against multidrug-resistant/tobramycin-susceptible Pseudomonas aeruginosa isolate 86067; assay type: functional
Pseudomonas aeruginosa [24] = assay: Antibacterial activity against multidrug-resistant/tobramycin-susceptible Pseudomonas aeruginosa isolate 86079; assay type: functional
Pseudomonas aeruginosa [25] = assay: Antibacterial activity against multidrug-resistant/tobramycin-susceptible Pseudomonas aeruginosa isolate 86141; assay type: functional
Pseudomonas aeruginosa [26] = assay: Antibacterial activity against multidrug-resistant/tobramycin-susceptible Pseudomonas aeruginosa isolate 92014; assay type: functional
Pseudomonas aeruginosa [27] = assay: Antibacterial activity against multidrug-resistant/tobramycin-susceptible Pseudomonas aeruginosa isolate 108590; assay type: functional
Pseudomonas aeruginosa [28] = assay: Antibacterial activity against multidrug-resistant/tobramycin-susceptible Pseudomonas aeruginosa isolate 79199; assay type: functional
Pseudomonas aeruginosa [29] = assay: Antibacterial activity against multidrug-resistant/tobramycin-susceptible Pseudomonas aeruginosa isolate 80621; assay type: functional
Pseudomonas aeruginosa [30] = assay: Antibacterial activity against multidrug-resistant/tobramycin-susceptible Pseudomonas aeruginosa isolate 83182; assay type: functional
Pseudomonas aeruginosa [31] = assay: Antibacterial activity against multidrug-resistant/tobramycin-susceptible Pseudomonas aeruginosa isolate 84745; assay type: functional
Pseudomonas aeruginosa [32] = assay: Antibacterial activity against multidrug-resistant/tobramycin-susceptible Pseudomonas aeruginosa isolate 85322; assay type: functional
Escherichia coli [33] = assay: Antibacterial activity against Escherichia coli ATCC 25922 after 24 hrs by microtitre broth dilution method; assay type: functional; details: ATCC 25922, 24 h
Pseudomonas aeruginosa [34] = assay: Antibacterial activity against extremely drug-resistant Pseudomonas aeruginosa isolate 104354 infected in Galleria mellonella assessed as larvae survival at 50 mg/kg administered as single dose measured after 24 hrs (reference value: 27 %); assay type: functional; details: isolate 104354, 24 h
Procedure, shortened: (§1)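 Galleria mellonella larvae were infected with 10^6 CFU of XDR P. aeruginosa #104354, resistant to all antipseudomonal classes except colistin. A single injected drug dose was given 2 h post-infection: 50 mg/kg with survival read at 24 h, or 75 mg/kg with survival read at 96 h. Controls were infected untreated larvae and PBS-injected larvae. Two independent experiments of 15 larvae each (n = 30).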

Pseudomonas aeruginosa [35] = assay: Antibacterial activity against extremely drug-resistant Pseudomonas aeruginosa isolate 104354 infected in Galleria mellonella assessed as larvae survival at 75 mg/kg administered as single dose measured after 96 hrs; assay type: functional; details: isolate 104354, 96 h; procedure, shortened: as §1
Pseudomonas aeruginosa [36] = assay: Antimicrobial activity against Pseudomonas aeruginosa PAO200; assay type: functional
Procedure, shortened: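 MIC (µg/mL) determined in PAO200, a PAO1-derived MexAB-OprM deletion strain used to assess efflux effects.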

Pseudomonas aeruginosa [37] = assay: Antimicrobial activity against Pseudomonas aeruginosa PAO750; assay type: functional
Procedure, shortened: (§2)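 MICs were measured in PAO1 and in PAO750. PAO750 is a PAO1 derivative lacking the MexAB-OprM, MexCD-OprJ, MexEF-OprN, MexJK and MexXY efflux pumps and the outer membrane protein OpmH.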

[38] = Selectivity ratio of MIC for Pseudomonas aeruginosa PAO1 to MIC for Pseudomonas aeruginosa PAO750; assay type: functional; procedure, shortened: as §2
[39] = Inhibition of Pseudomonas aeruginosa DNA gyrase A assessed as inhibition of DNA supercoiling using PBR322 DNA as substrate after 30 mins by SYBR Gold staining based agarose gel electrophoresis
Pseudomonas aeruginosa [40] = assay: Ratio of MIC for Pseudomonas aeruginosa PAO1 after 25 serial passages to MIC for Pseudomonas aeruginosa PAO1 prior to 25 serial passages; assay type: functional
Procedure, shortened: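 P. aeruginosa PAO1 exposed to sub-inhibitory (0.5 x MIC) drug over successive subcultures as a resistance-selection procedure. MIC compared after versus before passaging.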

COc1c(N2C[C@@H]3CCCN[C@@H]3C2)c(F)cc2c(=O)c(C(=O)O)cn(C3CC3)c12 [MOXIFLOXACIN]
MIC (Pseudomonas aeruginosa [1]): > 16 µg/mL | MIC (Staphylococcus aureus [2]): ≤ 0.25 µg/mL | MIC (Staphylococcus aureus [3]): ≤ 0.25 µg/mL | MIC [4]: ≤ 0.25 µg/mL | MIC [5]: 64 µg/mL (≈ 159 µM) | MIC (Enterococcus faecalis): ≤ 0.25 µg/mL | MIC (Enterococcus faecium): 2 µg/mL (≈ 4.98 µM) | MIC (Streptococcus pneumoniae): ≤ 0.25 µg/mL | MIC (Escherichia coli [6]): 0.5 µg/mL (≈ 1.25 µM) | MIC (Escherichia coli [7]): 1 µg/mL (≈ 2.49 µM) | MIC (Escherichia coli [8]): 32 µg/mL (≈ 79.7 µM) | MIC (Pseudomonas aeruginosa [9]): 4 µg/mL (≈ 9.96 µM) | MIC (Pseudomonas aeruginosa [10]): 16 µg/mL (≈ 39.9 µM) | MIC (Pseudomonas aeruginosa [11]): 16 µg/mL (≈ 39.9 µM) | MIC [12]: 4 µg/mL (≈ 9.96 µM) | MIC (Acinetobacter baumannii): 1 µg/mL (≈ 2.49 µM) | MIC (Klebsiella pneumoniae): ≤ 0.25 µg/mL | MIC (Pseudomonas aeruginosa [13]): 128 µg/mL (≈ 319 µM) | MIC (Pseudomonas aeruginosa [14]): 128 µg/mL (≈ 319 µM) | MIC (Pseudomonas aeruginosa [15]): 512 µg/mL (≈ 1280 µM) | MIC (Pseudomonas aeruginosa [16]): 32 to 64 µg/mL (≈ 79.7 to 159 µM) | MIC (Pseudomonas aeruginosa [17]): 64 to 128 µg/mL (≈ 159 to 319 µM) | MIC (Pseudomonas aeruginosa [18]): 32 to 64 µg/mL (≈ 79.7 to 159 µM) | MIC (Pseudomonas aeruginosa [19]): 8 to 16 µg/mL (≈ 19.9 to 39.9 µM) | MIC (Pseudomonas aeruginosa [20]): 8 µg/mL (≈ 19.9 µM) | MIC (Pseudomonas aeruginosa [21]): 1 µg/mL (≈ 2.49 µM) | MIC (Pseudomonas aeruginosa [22]): 16 µg/mL (≈ 39.9 µM) | MIC (Pseudomonas aeruginosa [23]): 16 µg/mL (≈ 39.9 µM) | MIC (Pseudomonas aeruginosa [24]): > 16 µg/mL | MIC (Pseudomonas aeruginosa [25]): > 16 µg/mL | MIC (Pseudomonas aeruginosa [26]): 16 µg/mL (≈ 39.9 µM) | MIC (Pseudomonas aeruginosa [27]): 16 µg/mL (≈ 39.9 µM) | MIC (Pseudomonas aeruginosa [28]): > 16 µg/mL | MIC (Pseudomonas aeruginosa [29]): 8 µg/mL (≈ 19.9 µM) | MIC (Pseudomonas aeruginosa [30]): 16 µg/mL (≈ 39.9 µM) | MIC (Pseudomonas aeruginosa [31]): 16 µg/mL (≈ 39.9 µM) | MIC (Pseudomonas aeruginosa [32]): 8 µg/mL (≈ 19.9 µM) | MIC (Escherichia coli [33]): ≤ 0.25 µg/mL | survival at 50 mg/kg (Pseudomonas aeruginosa [34]): 27% | survival at 75 mg/kg (Pseudomonas aeruginosa [35]): 7% | MIC (Pseudomonas aeruginosa [36]): 0.25 µg/mL (≈ 0.623 µM) | MIC (Pseudomonas aeruginosa [37]): 0.0078 µg/mL (≈ 0.0194 µM) | Selectivity ratio [38]: 128 | IC50 [39]: 2.6 µM | Ratio (Pseudomonas aeruginosa [40]): 16
